From ChEMBL document CHEMBL3351561, “Discovery of 9-(1-anilinoethyl)-2-morpholino-4-oxo-pyrido[1,2-a]pyrimidine-7-carboxamides as PI3Kβ/δ inhibitors for the treatment of PTEN-deficient tumours” (Bioorg Med Chem Lett, 2014)
Converted amounts (≈) assume the structure as drawn.

What was measured:
[1] = Clearance in mouse plasma at 5 umol/kg, iv and 30 umol/kg, po; format: ADME, organism-based
Outline: (§1)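 […] mice were dosed at 5 µmol/kg i.v. and 30 µmol/kg p.o. Clearance is given in mL/min/kg and oral bioavailability in %.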

[2] = Total plasma concentration in SCID mouse xenografted with PTEN-null human PC3 cells at 100 mg/kg, po measured after 30 mins; format: ADME, organism-based, PC-3; parameters: dose 100 mg/kg, route oral
Outline: (§2)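 Total plasma concentration was measured in SCID mice carrying PC3 xenografts after a single oral dose given as a suspension (50, 100 or 200 mg/kg). Samples were taken at 0.5 to 8 h.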

Homo sapiens = species: Homo sapiens; assay: Ratio of IC50 for PI3Kalpha human BT474 cells to IC50 PI3Kbeta in human […] cells
Mus musculus [3] = assay: Inhibition of Akt phosphorylation in SCID mouse xenografted with PTEN-null human PC3 cells at 100 mg/kg, po measured after 30 mins; format: functional; conditions: PC-3, 0.5 h
Outline: (§3)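 SCID mice carrying PTEN-null PC3 prostate xenografts received a single oral dose as a suspension (50, 100 or 200 mg/kg).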

[4] = Buffer/octanol partition coefficient, log D of the compound at pH 7.4 by shake flask method; format: physicochemical
Outline: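 LogD at pH 7.4 was measured by shake-flask with a buffer/octanol volume ratio of 100:1.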

[5] = Total plasma concentration in SCID mouse xenografted with PTEN-null human PC3 cells at 100 mg/kg, po measured after 4 hrs; format: ADME, organism-based, PC-3; parameters: dose 100 mg/kg, route oral; outline: as §2
Mus musculus [6] = assay: Inhibition of Akt phosphorylation in SCID mouse xenografted with PTEN-null human PC3 cells at 100 mg/kg, po measured after 4 hrs; format: functional; conditions: PC-3, 4 h; outline: as §3
[7] = target: T1, Phosphatidylinositol 4,5-bisphosphate 3-kinase catalytic subunit alpha isoform (Homo sapiens, UniProt P42336); assay: Inhibition of PI3Kalpha in human BT474 cells assessed as inhibition of […] Akt phosphorylation after 2 hrs by fluorescence assay; format: cell-based, BT-474
Outline: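 BT474 cells were seeded in DMEM with 10% FCS and 1% glutamine and left to adhere overnight, then treated with compound in DMSO for 2 h at 37 °C and 5% CO2. Cells were lysed with a phosphatase/protease-inhibitor buffer. Lysate was captured on anti-total-Akt plates, probed with anti-phospho-Akt Thr308 and an HRP secondary, and read by fluorescence (ex 325/em 420 nm). Values are the geometric mean of ≥2 determinations.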

[8] = Ratio of total plasma concentration in PTEN-null human PC3 cells xenografted in SCID mouse at 100 mg/kg, po single dose at 4 hrs to IC50 for PI3Kbeta in human MAD-MB-468 cells; parameters: species or system PC-3
[9] = Fraction unbound in mouse plasma; format: ADME, cell-free
Outline: (§4)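 Protein binding was measured in nude mouse plasma and in human plasma and is expressed as fraction unbound (%).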

[10] = Apparent permeability from apical (pH 6.5) to […] of human Caco2 cells; format: ADME, cell-based; conditions: Caco-2, pH 6.5
[11] = Solubility of the compound in phosphate buffer at pH 7.4; format: physicochemical
Outline: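 Solubility was measured from solid material in phosphate buffer at pH 7.4.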

[12] = Half life in mouse plasma at 5 umol/kg, iv and 30 umol/kg, po; format: ADME, organism-based
[13] = target: Phosphatidylinositol 4,5-bisphosphate 3-kinase catalytic subunit gamma isoform (Homo sapiens, UniProt P48736); assay: Inhibition of human recombinant PI3Kgamma assessed as depletion of ATP substrate by Ultra Glo luciferase assay
Outline: (§5)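 Enzyme IC50s are reported as the geometric mean of 3 or more values.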

[14] = Bioavailability in mouse plasma at 5 umol/kg, iv and 30 umol/kg, po; format: ADME, organism-based; outline: as §1
[15] = target: T1, Phosphatidylinositol 4,5-bisphosphate 3-kinase catalytic subunit alpha isoform; assay: Inhibition of human recombinant PI3Kalpha assessed as depletion of ATP substrate by Ultra Glo luciferase assay; outline: as §5
[16] = Intrinsic clearance in human hepatocytes measured per 10^6 cells; format: ADME, cell-based, Hepatocyte; conditions: read-out: CLH
Outline: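 Intrinsic clearance was measured in human hepatocytes and is expressed in µL/min/10^6 cells.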

[17] = Fraction unbound in human plasma; format: ADME, cell-free; outline: as §4
[18] = target: T2, Phosphatidylinositol 4,5-bisphosphate 3-kinase catalytic subunit delta isoform (Homo sapiens, UniProt O00329); assay: Inhibition of human recombinant PI3Kdelta assessed as depletion of ATP substrate by Ultra Glo luciferase assay; outline: as §5
T2 sequence (O00329 whole entry): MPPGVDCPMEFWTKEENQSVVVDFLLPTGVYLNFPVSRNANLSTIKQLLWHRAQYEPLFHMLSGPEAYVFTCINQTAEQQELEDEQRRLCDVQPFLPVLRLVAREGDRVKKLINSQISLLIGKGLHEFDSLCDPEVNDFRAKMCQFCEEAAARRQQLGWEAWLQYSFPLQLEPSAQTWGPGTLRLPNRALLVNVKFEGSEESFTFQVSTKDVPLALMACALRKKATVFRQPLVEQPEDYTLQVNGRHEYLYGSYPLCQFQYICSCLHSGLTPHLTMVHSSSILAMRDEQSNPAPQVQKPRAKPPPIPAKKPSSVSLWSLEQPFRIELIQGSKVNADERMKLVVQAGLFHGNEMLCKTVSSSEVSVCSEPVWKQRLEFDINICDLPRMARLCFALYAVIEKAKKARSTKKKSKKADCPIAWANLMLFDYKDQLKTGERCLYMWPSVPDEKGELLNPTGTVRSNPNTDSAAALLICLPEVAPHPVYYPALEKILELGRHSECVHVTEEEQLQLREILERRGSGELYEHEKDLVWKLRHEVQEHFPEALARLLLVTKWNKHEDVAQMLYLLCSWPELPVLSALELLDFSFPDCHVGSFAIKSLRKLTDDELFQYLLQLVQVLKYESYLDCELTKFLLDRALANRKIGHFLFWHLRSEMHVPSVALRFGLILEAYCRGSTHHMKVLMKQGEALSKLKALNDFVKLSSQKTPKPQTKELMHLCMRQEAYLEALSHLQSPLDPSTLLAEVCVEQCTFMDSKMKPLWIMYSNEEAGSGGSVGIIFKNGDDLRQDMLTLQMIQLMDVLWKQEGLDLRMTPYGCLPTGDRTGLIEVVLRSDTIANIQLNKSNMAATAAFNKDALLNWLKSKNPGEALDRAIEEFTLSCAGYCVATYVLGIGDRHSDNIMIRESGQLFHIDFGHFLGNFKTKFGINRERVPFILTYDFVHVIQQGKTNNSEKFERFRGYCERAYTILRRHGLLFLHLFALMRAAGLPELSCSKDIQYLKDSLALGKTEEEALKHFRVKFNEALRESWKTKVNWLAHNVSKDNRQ

[19] = target: T3, Phosphatidylinositol 4,5-bisphosphate 3-kinase catalytic subunit beta isoform (Homo sapiens, UniProt P42338); assay: Inhibition of human recombinant PI3Kbeta assessed as depletion of ATP substrate by Ultra Glo luciferase assay; outline: as §5
[20] = Ratio of total plasma concentration in PTEN-null human PC3 cells xenografted in SCID mouse at 100 mg/kg, po single dose at 0.5 hrs to IC50 for PI3Kbeta in human […] cells; parameters: species or system PC-3
Outline: (§6)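 SCID mice bearing PTEN-null PC3 prostate tumour xenografts got a single oral dose given as a suspension. Total plasma concentration was measured at the sampled time points (0.5, 4 or 8 h). The value is the […] cover over the PI3Kβ cellular IC50, which comes from inhibition of Ser473 Akt phosphorylation in PTEN-null MDA-MB-468 breast adenocarcinoma cells.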

[21] = target: T3, Phosphatidylinositol 4,5-bisphosphate 3-kinase catalytic subunit beta isoform; assay: Inhibition of PI3Kbeta in human MAD-MB-468 cells assessed as inhibition of Ser473 Akt phosphorylation by cellular potency assay
Mus musculus [22] = assay: Inhibition of Akt phosphorylation in SCID mouse xenografted with PTEN-null human PC3 cells at 200 mg/kg, po measured after 4 hrs; format: functional; conditions: PC-3, 4 h; outline: as §3
[23] = Total plasma concentration in SCID mouse xenografted with PTEN-null human PC3 cells at 200 mg/kg, po measured after 8 hrs; format: ADME, organism-based, PC-3; parameters: dose 200 mg/kg, route oral; outline: as §2
[24] = Total plasma concentration in SCID mouse xenografted with PTEN-null human PC3 cells at 200 mg/kg, po measured after 4 hrs; format: ADME, organism-based, PC-3; parameters: dose 200 mg/kg, route oral; outline: as §2
[25] = Ratio of total plasma concentration in PTEN-null human PC3 cells xenografted in SCID mouse at 200 mg/kg, po single dose at 8 hrs to IC50 for PI3Kbeta in human […] cells; parameters: species or system PC-3; outline: as §6
[26] = Ratio of total plasma concentration in PTEN-null human PC3 cells xenografted in SCID mouse at 200 mg/kg, po single dose at 4 hrs to IC50 for PI3Kbeta in human […] cells; parameters: species or system PC-3; outline: as §6
[27] = Ratio of total plasma concentration in PTEN-null human PC3 cells xenografted in SCID mouse at 200 mg/kg, po single dose at 0.5 hrs to IC50 for PI3Kbeta in human […] cells; parameters: species or system PC-3; outline: as §6
[28] = Total plasma concentration in SCID mouse xenografted with PTEN-null human PC3 cells at 200 mg/kg, po measured after 30 mins; format: ADME, organism-based, PC-3; parameters: dose 200 mg/kg, route oral; outline: as §2
Mus musculus [29] = assay: Inhibition of Akt phosphorylation in SCID mouse xenografted with PTEN-null human PC3 cells at 200 mg/kg, po measured after 30 mins; format: functional; conditions: PC-3, 0.5 h; outline: as §3
Mus musculus [30] = assay: Inhibition of Akt phosphorylation in SCID mouse xenografted with PTEN-null human PC3 cells at 200 mg/kg, po measured after 8 hrs; format: functional; conditions: PC-3, 8 h; outline: as §3
[31] = Total plasma concentration in SCID mouse xenografted with PTEN-null human PC3 cells at 100 mg/kg, po measured after 1 hr; format: ADME, organism-based, PC-3; parameters: dose 100 mg/kg, route oral; outline: as §2
Mus musculus [32] = assay: Inhibition of Akt phosphorylation in SCID mouse xenografted with PTEN-null human PC3 cells at 100 mg/kg, po measured after 8 hrs; format: functional; conditions: PC-3, 8 h; outline: as §3
Mus musculus [33] = assay: Inhibition of Akt phosphorylation in SCID mouse xenografted with PTEN-null human PC3 cells at 100 mg/kg, po measured after 1 hr; format: functional; conditions: PC-3, 1 h; outline: as §3
[34] = Ratio of total plasma concentration in PTEN-null human PC3 cells xenografted in SCID mouse at 100 mg/kg, po single dose at 8 hrs to IC50 for PI3Kbeta in human MAD-MB-468 cells; parameters: species or system PC-3
[35] = Ratio of total plasma concentration in PTEN-null human PC3 cells xenografted in SCID mouse at 100 mg/kg, po single dose at 1 hrs to IC50 for PI3Kbeta in human MAD-MB-468 cells; parameters: species or system PC-3
[36] = Total plasma concentration in SCID mouse xenografted with PTEN-null human PC3 cells at 100 mg/kg, po measured after 8 hrs; format: ADME, organism-based, PC-3; parameters: dose 100 mg/kg, route oral; outline: as §2

T1 sequence (P42336 whole entry, canonical isoform): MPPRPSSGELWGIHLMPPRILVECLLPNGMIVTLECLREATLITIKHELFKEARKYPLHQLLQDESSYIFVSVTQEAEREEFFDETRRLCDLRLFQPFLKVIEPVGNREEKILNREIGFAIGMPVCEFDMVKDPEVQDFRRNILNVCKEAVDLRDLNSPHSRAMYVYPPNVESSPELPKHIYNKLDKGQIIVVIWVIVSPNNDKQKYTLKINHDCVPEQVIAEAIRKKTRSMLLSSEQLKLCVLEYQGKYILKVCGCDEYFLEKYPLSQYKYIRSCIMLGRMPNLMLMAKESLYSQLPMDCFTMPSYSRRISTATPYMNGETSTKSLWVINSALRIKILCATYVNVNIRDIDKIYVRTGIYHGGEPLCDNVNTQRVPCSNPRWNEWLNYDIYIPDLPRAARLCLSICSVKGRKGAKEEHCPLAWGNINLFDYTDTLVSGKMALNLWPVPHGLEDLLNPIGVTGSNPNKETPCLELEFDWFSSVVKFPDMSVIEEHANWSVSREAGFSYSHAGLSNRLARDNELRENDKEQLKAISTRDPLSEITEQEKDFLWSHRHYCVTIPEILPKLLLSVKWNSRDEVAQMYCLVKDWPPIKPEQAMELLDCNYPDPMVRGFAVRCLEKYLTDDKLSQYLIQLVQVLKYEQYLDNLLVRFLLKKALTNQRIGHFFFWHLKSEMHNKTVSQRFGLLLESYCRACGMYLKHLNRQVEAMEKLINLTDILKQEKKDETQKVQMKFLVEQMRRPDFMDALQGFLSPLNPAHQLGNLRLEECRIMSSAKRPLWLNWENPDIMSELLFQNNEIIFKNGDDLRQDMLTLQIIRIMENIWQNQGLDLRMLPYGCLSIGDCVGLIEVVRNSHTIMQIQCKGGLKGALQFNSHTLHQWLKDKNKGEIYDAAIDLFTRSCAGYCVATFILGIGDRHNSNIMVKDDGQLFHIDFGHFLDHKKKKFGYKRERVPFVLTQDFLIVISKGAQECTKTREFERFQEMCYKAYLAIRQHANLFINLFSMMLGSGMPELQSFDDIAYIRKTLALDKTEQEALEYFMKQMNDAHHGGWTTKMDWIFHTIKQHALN
T3 sequence (P42338 whole entry, canonical isoform): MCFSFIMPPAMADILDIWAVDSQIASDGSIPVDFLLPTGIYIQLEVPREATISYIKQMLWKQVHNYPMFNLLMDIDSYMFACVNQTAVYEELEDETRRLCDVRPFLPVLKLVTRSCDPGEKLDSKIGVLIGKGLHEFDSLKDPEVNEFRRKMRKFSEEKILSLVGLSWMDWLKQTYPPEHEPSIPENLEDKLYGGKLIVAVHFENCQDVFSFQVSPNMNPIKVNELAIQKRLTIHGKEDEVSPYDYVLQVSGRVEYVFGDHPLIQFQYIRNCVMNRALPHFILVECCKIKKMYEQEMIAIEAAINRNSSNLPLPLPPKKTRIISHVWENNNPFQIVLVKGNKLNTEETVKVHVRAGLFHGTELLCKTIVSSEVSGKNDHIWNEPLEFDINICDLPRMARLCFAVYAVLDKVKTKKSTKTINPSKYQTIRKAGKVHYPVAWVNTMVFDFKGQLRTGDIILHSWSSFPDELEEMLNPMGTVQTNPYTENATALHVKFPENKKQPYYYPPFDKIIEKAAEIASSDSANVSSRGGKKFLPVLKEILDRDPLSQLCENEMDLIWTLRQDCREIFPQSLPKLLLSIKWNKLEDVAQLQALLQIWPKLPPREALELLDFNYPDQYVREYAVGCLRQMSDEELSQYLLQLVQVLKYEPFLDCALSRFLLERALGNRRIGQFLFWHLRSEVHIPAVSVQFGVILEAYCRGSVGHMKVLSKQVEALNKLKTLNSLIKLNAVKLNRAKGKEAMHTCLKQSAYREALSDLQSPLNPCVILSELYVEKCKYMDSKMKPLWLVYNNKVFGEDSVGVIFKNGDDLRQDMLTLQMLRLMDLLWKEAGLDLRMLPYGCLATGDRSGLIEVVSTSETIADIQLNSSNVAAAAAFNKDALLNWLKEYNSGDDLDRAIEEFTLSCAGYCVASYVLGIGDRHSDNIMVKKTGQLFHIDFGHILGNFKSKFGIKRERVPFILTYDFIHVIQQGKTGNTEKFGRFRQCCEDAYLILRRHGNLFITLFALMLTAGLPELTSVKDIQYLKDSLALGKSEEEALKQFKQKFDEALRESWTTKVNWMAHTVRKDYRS
Phosphatidylinositol 4,5-bisphosphate 3-kinase catalytic subunit gamma isoform, sequence (P48736 whole entry, canonical isoform): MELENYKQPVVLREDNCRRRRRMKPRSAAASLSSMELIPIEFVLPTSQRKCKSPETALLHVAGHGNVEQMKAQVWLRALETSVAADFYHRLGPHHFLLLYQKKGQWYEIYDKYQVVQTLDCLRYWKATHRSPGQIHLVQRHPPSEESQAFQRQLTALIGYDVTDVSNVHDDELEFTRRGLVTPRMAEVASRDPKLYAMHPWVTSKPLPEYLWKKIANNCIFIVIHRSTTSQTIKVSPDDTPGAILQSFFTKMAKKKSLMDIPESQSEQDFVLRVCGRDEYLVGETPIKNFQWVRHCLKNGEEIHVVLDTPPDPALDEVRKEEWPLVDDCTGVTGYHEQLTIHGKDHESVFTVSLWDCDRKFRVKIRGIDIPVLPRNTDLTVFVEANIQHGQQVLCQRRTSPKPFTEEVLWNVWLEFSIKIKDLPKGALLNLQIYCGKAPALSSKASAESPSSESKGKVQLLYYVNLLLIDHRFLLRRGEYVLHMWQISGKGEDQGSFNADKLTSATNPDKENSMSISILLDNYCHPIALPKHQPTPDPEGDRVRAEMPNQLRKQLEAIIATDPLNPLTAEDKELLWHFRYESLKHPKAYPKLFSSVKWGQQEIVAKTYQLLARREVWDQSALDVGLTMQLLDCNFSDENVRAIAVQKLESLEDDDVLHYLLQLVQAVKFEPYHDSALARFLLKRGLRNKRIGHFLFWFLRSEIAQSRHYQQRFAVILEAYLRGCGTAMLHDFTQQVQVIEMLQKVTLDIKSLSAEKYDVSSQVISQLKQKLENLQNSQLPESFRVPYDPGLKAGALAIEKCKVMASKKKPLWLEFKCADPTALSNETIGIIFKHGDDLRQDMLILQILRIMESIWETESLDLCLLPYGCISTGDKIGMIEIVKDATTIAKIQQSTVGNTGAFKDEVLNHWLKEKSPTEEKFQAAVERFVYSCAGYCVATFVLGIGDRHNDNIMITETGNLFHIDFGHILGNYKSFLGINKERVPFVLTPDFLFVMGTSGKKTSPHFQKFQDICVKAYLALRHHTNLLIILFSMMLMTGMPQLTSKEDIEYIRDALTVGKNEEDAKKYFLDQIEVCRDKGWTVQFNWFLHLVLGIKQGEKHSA

Row | SMILES | clearance [1] [mL/min/kg] | logD [4] | concentration at 4 h [5] [µM] | inhibition in vivo at 100 mg/kg (Mus musculus [6]) [%] | IC50 [7] [nM] | Ratio [8] | fraction unbound [9] | Papp A→B [10] [×10⁻⁶ cm/s] | solubility [11] [µM] | IC50 [13] [nM] | bioavailability [14] [%] | IC50 [15] [nM] | hepatocyte CLint [16] [µL/min/1e6 cells] | fraction unbound [17] | IC50 [18] [nM] | IC50 [19] [nM] | IC50 [21] [nM] | further results
1 | CC(Nc1ccc(F)cc1)c1cc(C(=O)N(C)C)cn2c(=O)cc(N3CCOCC3)nc12 (single isomer, unassigned; (-)) | 45 | 2.3 | 8.1 | 60 | 11600 | 16 | 0.12 | 34 | 130 (≈ 57.1 µg/mL) | 13500 | 70 | 1300 | 3 | 0.21 | 230 | 37 | 62 | concentration at 0.5 h [2]: 71 µM; Ratio IC50 (Homo sapiens): 190; inhibition in vivo at 100 mg/kg (Mus musculus [3]): 85%; half-life [12]: 1.1 h; Ratio [20]: 140
2 | CC(Nc1ccc(F)c(F)c1)c1cc(C(=O)N(C)C)cn2c(=O)cc(N3CCOCC3)nc12 (single isomer, unassigned; (-)) | 74 | 2.7 | – | – | 4700 | – | 0.087 | 44 | 20 (≈ 9.15 µg/mL) | 3000 | 35 | 340 | 9 | 0.14 | 45 | 7 | 34 | inhibition in vivo at 200 mg/kg (Mus musculus [22]): 81%; concentration at 8 h [23]: 0.3 µM; concentration at 4 h [24]: 2.3 µM; Ratio [25]: 2.5; Ratio [26]: 5.9; Ratio [27]: 10; concentration at 0.5 h [28]: 3.9 µM; inhibition in vivo at 200 mg/kg (Mus musculus [29]): 81%; inhibition in vivo at 200 mg/kg (Mus musculus [30]): 71%
3 | C[C@@H](Nc1cc(F)cc(F)c1)c1cc(C(=O)N(C)C)cn2c(=O)cc(N3CCOCC3)nc12 | 82 | 3 | 6.8 | 80 | 1200 | 106 | 0.047 | 50 | 15 (≈ 6.86 µg/mL) | 510 | 31 | 75 | 11 | 0.12 | 32 | 5 | 3 | concentration at 1 h [31]: 13 µM; inhibition in vivo at 100 mg/kg (Mus musculus [32]): 56%; inhibition in vivo at 100 mg/kg (Mus musculus [33]): 92%; Ratio [34]: 41; Ratio [35]: 204; concentration at 8 h [36]: 2.6 µM
